The results in this text go back to ChEMBL document CHEMBL4184153, “Optimization of a series of heterocycles as survival motor neuron gene transcription enhancers” (Bioorg Med Chem Lett, 2017).

≈ marks a conversion by molar mass, not a printed value. Calls of active or inactive are those of the source. The rule behind the calls is not given here. Some results are limits rather than exact numbers.

The subject of series [1] is HEK293. The series can be described thus: Activation of SMN2 gene (unknown origin) transcription in HEK293 cells expressing SMN2-luc assessed as increase in SMN2 mRNA level at 0.1 to 50 uM after 24 hrs by luciferase reporter gene assay relative to control. In kind it is cell-based. A digest of the protocol: (§1)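 Luciferase reporter read-out of SMN2 expression; compounds tested at various concentrations (0.1 – 50 μM) against 0.1% DMSO controls. Dose-response curves fitted to give EC50 and percent maximum increase in SMN2 expression; values mean ± S.E.M.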
A general note: Reporter assays use an easily measured gene product as a stand-in for the process of interest.

Series [2] in a line: Activation of SMN2 gene (unknown origin) transcription in HEK293 cells expressing SMN2-luc assessed as increase in SMN2 mRNA level after 24 hrs by luciferase reporter gene assay. As to conditions: HEK293, 24 h. In kind it is cell-based. A digest of the protocol:
as §1

A short description of series [3]: Aqueous solubility of the compound at pH 7.4. In kind it is physicochemical. Particulars: aqueous medium.
Series [4] in a line: Half life in mouse microsomes. In kind it is ADME, Microsome.
Series [5] deals with Survival motor neuron protein (Homo sapiens, UniProt Q16637). The series can be described thus: Stabilization of human SMN protein expressed in HEK293 cells expressing SMN2 promoter after 24 hrs by luciferase reporter gene assay. Format: cell-based.
Sequence of Survival motor neuron protein (Q16637 whole entry): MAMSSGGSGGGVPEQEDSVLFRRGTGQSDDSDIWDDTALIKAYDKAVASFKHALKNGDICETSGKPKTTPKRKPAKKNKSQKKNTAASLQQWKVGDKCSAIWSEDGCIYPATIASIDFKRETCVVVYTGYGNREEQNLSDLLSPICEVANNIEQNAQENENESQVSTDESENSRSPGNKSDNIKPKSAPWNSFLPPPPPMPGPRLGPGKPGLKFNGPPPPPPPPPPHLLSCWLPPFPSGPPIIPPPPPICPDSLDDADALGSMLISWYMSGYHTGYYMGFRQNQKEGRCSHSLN
For series [6], the system named is HEK293. The series can be described thus: Activation of SMN1 gene (unknown origin) transcription in HEK293 cells assessed as increase in SMN1 exon 7 transcript level after 24 hrs by qRT-PCR analysis. Format: cell-based. For orientation: In qPCR the cycle at which signal appears reflects the starting amount.
Series [7] has as its system HEK293. Kind of series: Activation of SMN2 gene (unknown origin) transcription in HEK293 cells expressing SMN2-luc assessed as increase in SMN2 mRNA level after 24 hrs by qRT-PCR analysis. In kind it is cell-based.
The species named for series [8] is Homo sapiens. Kind of series: Increase in SMN2 mRNA expression in SMA derived human fibroblasts assessed as increase in SMN protein level.
The species entered for series [9] is Homo sapiens. Kind of series: Increase in SMN2 mRNA expression in SMA derived human fibroblasts assessed as increase in SMN protein aggregates (Gems).
The subject of series [10] is Mus musculus. Kind of series: Increase in life span of SMNdelta7 SMA mouse model assessed as median survival days at 20 mg/kg, ip, administered once daily beginning at PND2 (reference value: 6 days).

Consider `COc1cc2c(c(OC)c1OC)C(c1cc([N+](=O)[O-])ccc1F)CC(=O)N2` (stereo not given), for which the outcome in [1] was inactive.

Turning to `COc1cc2c(c(OC)c1OC)C(c1cc(Cl)ccc1F)OC(=O)N2` (stereo not given), in series [1], the Emax (as a rule, the size of the effect at its maximum, as opposed to the concentration needed) stood at 125%.

For `COc1cc2c(c(OC)c1OC)C(c1cc(C)ccc1F)NC(=O)N2` (stereo not given), the Emax in series [1] is 125%. Also, the concentration for a half-maximal effect (EC50) (usually the midpoint of the concentration-response curve) in [2] is 4.3 µM.

Consider `COc1cc2[nH]c(=O)nc(-c3cc(Cl)ccc3F)c2c(OC)c1OC`, for which the outcome in series [1] was inactive.

Take `COc1cc2c(c(OC)c1OC)C(c1cccc(Cl)c1Cl)CC(=O)N2` (stereo not given): the result in series [1] was inactive.

Consider `COc1cc2c(c(OC)c1OC)C(c1cc(Br)ccc1F)CC(=O)N2C` (stereo not given), for which the result in series [1] was inactive.

Turning to `COc1cc2c(c(OC)c1OC)C(c1cc(Cl)ccc1F)=NCC(=O)N2`, the Emax in series [1] amounted to 125%. For the same compound, the 50% effective concentration (EC50) in [2] amounted to 8.4 µM.

`COc1cc2c(c(OC)c1OC)C(c1ccc(Cl)cc1F)NC(=O)N2` (stereo not given): the maximal effect (Emax) in series [1] came to 150%. In addition, in series [2], the half-maximal effective concentration (EC50) came out at 6.3 µM.

For the compound `COc1ccccc1C1NC(=O)Nc2cc(OC)c(OC)c(OC)c21` (stereo not given), the result in series [1] was inactive.

As to `COc1cc2c(c(OC)c1OC)C(c1cc(Cl)ccc1F)OC(C)C(=O)N2` (mixture of isomers), in series [1], the maximal effect (Emax) turned out to be 125%. Besides, the EC50 in [2] came out at 2.6 µM.

As to `COc1cc2c(c(OC)c1OC)C(c1ccccc1F)N(C)C(=O)N2` (stereo not given), the Emax in [1] lay in the range of 100 to 180%. Besides, in series [2], the EC50 is 6 to 10 µM.

For the compound `COc1cc2c(c(OC)c1OC)C(c1ccc(Cl)c(Cl)c1)CC(=O)N2` (stereo not given), the result in [1] was inactive.

As for `COc1cc2c(c(OC)c1OC)C(c1cc(Br)ccc1F)C(C)C(=O)N2` (mixture of isomers), the outcome in series [1] was inactive.

Take `COc1ccc(C2NC(=O)Nc3cc(OC)c(OC)c(OC)c32)cc1` (stereo not given): the outcome in series [1] was inactive.

Consider `COc1ccc(Cl)cc1C1NC(=O)Nc2cc(OC)c(OC)c(OC)c21` (stereo not given), for which, in series [1], the Emax is 225%. For the same compound, in series [2], the half-maximal effective concentration (EC50) was found to be 3.6 µM.

As for `COc1cc2c(c(OC)c1OC)C(c1ccccc1Cl)NC(=O)N2` (stereo not given), the outcome in series [1] was inactive.

For `COc1cc2c(c(OC)c1OC)C(c1ccc(F)c(F)c1)CC(=O)N2` (stereo not given), the outcome in series [1] was inactive.

As to `COc1cc2c(c(OC)c1OC)C(c1cc(Cl)ccc1F)OCC(=O)N2` (stereo not given), the Emax in [1] turned out to be 150%. Further, the EC50 in [2] is 5.9 µM. Further, in [3], the solubility (commonly how much of the substance goes into solution per volume) was 58 µM (≈ 22.1 µg/mL). Moreover, in series [4], the half-life – broadly, the time in which the quantity being followed falls by half – came to 3 min.

As for `COc1cc2c(c(OC)c1OC)C(c1cc(C#N)ccc1F)NC(=O)N2` (stereo not given), the result in series [1] was inactive.

With `COc1cc2c(c(OC)c1OC)C(c1cc(C#N)ccc1F)CC(=O)N2` (stereo not given), the result in series [1] was inactive.

`COc1cc2c(c(OC)c1OC)C(c1cc(Cl)ccc1F)CC(=O)N2` (stereo not given): in series [1], the Emax was found to be 150%. Further, in series [2], the EC50 worked out at 12 µM.

In the case of `COc1cc2c(c(OC)c1OC)C(c1ccccc1F)CC(=O)N2` (stereo not given), the result in series [1] was inactive.

Take `COc1cc2c(c(OC)c1OC)C(C)(c1cc(Cl)ccc1F)OCC(=O)N2` (stereo not given): the outcome in series [1] was inactive.

Turning to `COc1ccc2c(c1OC)C(c1cc(Br)ccc1F)CC(=O)N2` (stereo not given), in [1], the result was inactive.

As to `COc1ccc(F)c(C2NC(=O)Nc3cc(OC)c(OC)c(OC)c32)c1` (stereo not given), the outcome in [1] was inactive.

As to `COc1cc2c(c(OC)c1OC)C(c1cccc(F)c1)NC(=O)N2` (stereo not given), the Emax in series [1] came to 150%. Besides, in series [2], the EC50 is 25 µM.

As for `CC(C)c1cc(C(=O)Nc2ccc(F)c(Cl)c2)no1`, the Emax in series [1] stood at 242%. The compound also returned an EC50 in series [5] of 1800 nM.

As to `COc1cc2c(c(OC)c1OC)C(c1cc(F)ccc1F)NC(=O)N2` (stereo not given), in series [1], the Emax worked out at 100%. Moreover, the EC50 in series [2] turned out to be 17 µM.

Consider `COc1cccc(C2NC(=O)Nc3cc(OC)c(OC)c(OC)c32)c1` (stereo not given), for which, in series [1], the Emax came to 100%. In addition, the half-maximal effective concentration (EC50) in series [2] amounted to 18 µM.

As to `COc1cc(Cl)ccc1C1NC(=O)Nc2cc(OC)c(OC)c(OC)c21` (stereo not given), the Emax in series [1] was found to be 200%. The EC50 in series [2] came to 7.8 µM.

For `COc1cc2c(c(OC)c1OC)C(c1cc(C(N)=O)ccc1F)CC(=O)N2` (stereo not given), the result in [1] was inactive.

Turning to `COc1cc2c(c(OC)c1OC)C(c1ccc(Cl)cc1Cl)CC(=O)N2` (stereo not given), the result in [1] was inactive.

With `COc1cc2c(c(OC)c1OC)C(c1ccc(F)cc1)NC(=O)N2` (stereo not given), the Emax in [1] is 150%. Moreover, the EC50 in series [2] was determined as 14 µM.

On to `COc1cc2c(c(OC)c1OC)C(c1ccc(Cl)cc1)NC(=O)N2` (stereo not given), for which the Emax in series [1] was 150%. Besides, in series [2], the EC50 turned out to be 6.6 µM.

Turning to `COc1cc2c(c(OC)c1OC)C(c1cc(Cl)ccc1F)OCC(=O)N2C` (stereo not given), in series [1], the outcome was inactive.

Turning to `COc1cc2c(c(OC)c1OC)C(c1cc(-c3ccccc3)ccc1F)NC(=O)N2` (stereo not given), the result in [1] was inactive.

For `COc1cc2c(c(OC)c1OC)C(c1cccc(Br)c1)CC(=O)N2` (stereo not given), the outcome in [1] was inactive.

Take `COc1cc2c(c(OC)c1OC)C(c1cc(Cl)ccc1F)NC(=O)N2` (racemic): the result in series [6] and in series [7] was Active. In addition, the fold change (FC) in series [8] and in series [9] was 2 each time. Moreover, the Emax in series [1] turned out to be 263%. Besides, in series [2], the EC50 amounted to 4.1 µM. This compound also showed a solubility in series [3] of 91 µM (≈ 33.4 µg/mL). Further, the half-life in series [4] was found to be 20 min. Besides, the median survival in series [10] worked out at 15 days.

`COc1cc2c(c(OC)c1OC)C(c1cc(Br)ccc1F)CC(=O)N2` (stereo not given): the Emax in [1] worked out at 186%. The EC50 in series [2] came to 8.3 µM. The compound also returned a solubility in series [3] below 1 µM.

As to `COc1cc2c(c(OC)c1OC)C(c1cc(F)ccc1F)CC(=O)N2` (stereo not given), the result in series [1] was inactive.

As for `COc1cc2c(c(OC)c1)C(c1cc(Br)ccc1F)CC(=O)N2` (stereo not given), the result in series [1] was inactive.

As for `CCCN1C(=O)Nc2cc(OC)c(OC)c(OC)c2C1c1cccc(Cl)c1` (stereo not given), the Emax in series [1] amounted to 100%. Also, the EC50 in series [2] amounted to 5.2 µM.
